Source: PubChem (several laboratories)
Compounds with a hit are over-represented: about 1.5% of the library has one in this group of screens.
PKA-R1A act: PKA-R1A complex activation. activation, % at 11.4 µM. AID 504707. P00514+P68181. PKA-R1A dissociation, Cy5-IP20 fluorescence polarization; scaled: DMSO 0%, 113 µM cGMP 100%. 340,000 compounds, 0.083% hits;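 active means percent activation above the mean of all tested compounds plus 3 SD, cut at about 19% in these data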;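 further: higher means more PKAc released from R1A so a rise in polarization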
PKA-R2B activ: PKA-R2B complex activation; P22694+P31323; PKA-R2B holoenzyme dissociation, Cy5-IP20 fluorescence polarization; R2B truncated from residue 108, S112A mutant; 0% DMSO only, 100% 113 µM cGMP; activation, % at 11.4 µM; 340,000 compounds, 0.079% hits; AID 504700;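 active means activation above a cutoff set at the mean over all compounds plus 3 SD, cut at about 18% in these data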;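 further: higher means more holoenzyme dissociation and a rise in polarization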
SIRT5 inh: blocks human SIRT5 desuccinylation of peptide; 330,000 compounds, 1.1% hits; inhibition, % at 15 µM; Purified SirT5, succinyl-peptide AMC, trypsin-coupled fluorescence; AID 652115; in the data active means inhibition above about 15%
Target sequence (Q9NXA8 whole entry, looked up): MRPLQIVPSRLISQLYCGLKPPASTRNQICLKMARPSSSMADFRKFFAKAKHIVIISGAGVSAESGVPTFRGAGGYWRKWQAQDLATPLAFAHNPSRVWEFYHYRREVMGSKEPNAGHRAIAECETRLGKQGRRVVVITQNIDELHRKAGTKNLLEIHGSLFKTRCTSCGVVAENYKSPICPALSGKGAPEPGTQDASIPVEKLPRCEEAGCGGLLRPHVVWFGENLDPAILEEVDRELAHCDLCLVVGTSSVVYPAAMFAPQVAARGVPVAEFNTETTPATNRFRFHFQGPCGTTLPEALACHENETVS
CRFR2-BP antag: blocks CRF-induced signaling of the CRF-BP/CRF-R2 complex. HEK293 CRF-R2/CRF-BP, CRF-induced calcium fluorescence. inhibition, % at 11.8 µM. 350,000 compounds, 0.59% hits. AID 588475;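 active means inhibition of the ligand-induced calcium signal above about 50% at the single tested concentration, limit read from the data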
S100A4 inh HTS: S100A4-myosin IIA interaction inhibition; P26447; S100A4/TAMRA-MyoIIA peptide fluorescence polarization; inhibition, % at 10.7 µM; 360,000 compounds, 0.14% hits;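 active means mean inhibition of at least 70% across replicates, with every replicate also reaching that level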
Target sequence (P26447 whole entry, looked up): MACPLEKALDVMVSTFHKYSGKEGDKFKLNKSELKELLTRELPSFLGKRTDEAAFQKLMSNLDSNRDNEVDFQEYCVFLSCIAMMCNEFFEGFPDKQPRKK
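incubation = readout 5 min after mixing, signal stable up to 60 min | system = S100A4 monomer protein | buffer or medium = HEPES pH 7.2 with CaCl2, KCl, NaCl, DTT, Triton | benchmarks = neutral control DMSO, positive control TFP | also added = fluorescent myosin IIA peptide, 5 nM | compound dosing = one concentration per compound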
* hit, by the source's call; · = no result shown.

SMILES	PKA-R1A act	PKA-R2B activ	SIRT5 inh	CRFR2-BP antag	S100A4 inh HTS
CC1CCCN(C(=O)COC(=O)C2CCN(S(=O)(=O)c3c(Cl)cccc3Cl)CC2)C1 (stereo not drawn)	-4	-4	18*	14	5
O=C(NCCc1ccc(Cl)cc1)c1ccc(CS(=O)Cc2ccc(Cl)cc2)o1 (stereo not drawn)	-8	-6	-5	2	-2
COc1ccccc1NC(=O)N1C[C@H]2[C@@H](c3ccccc31)[C@H](CO)N2C(=O)C1CCCC1	·	·	-9	·	3
Cc1c(N=Nc2ccc(O)cc2)c(=O)n(-c2ccccc2)n1C	-4	-17	6	2	0
COc1ccc(NC(=O)N(C)C[C@@H]2OCCCC[C@@H](C)Oc3ccc(N(C)C)cc3C(=O)N([C@@H](C)CO)C[C@H]2C)cc1	·	·	1	·	-6
COc1ccc(S(=O)(=O)N(C)C[C@@H]2OCCCC[C@H](C)Oc3ccc(N(C)C)cc3C(=O)N([C@H](C)CO)C[C@@H]2C)cc1	·	·	3	·	35
C[C@@H]1CN([C@@H](C)CO)S(=O)(=O)c2ccc(-c3ccccc3)cc2O[C@H]1CN(C)Cc1cccc(F)c1	·	·	3	·	143*
CC(C)(C)OC(=O)N(CCc1ccccc1)Cc1ccc(OCc2cccc(NC(=O)C3CCC3)c2)cc1	1	-3	·	1	1
C[C@H](CO)N1C[C@H](C)[C@@H](CN(C)C(=O)Nc2ccc3c(c2)OCO3)Oc2ccc(NC(=O)c3ccncc3)cc2C1=O	·	·	-2	·	-4
O=c1c(Sc2ccccc2)c(C(F)(F)F)[nH]n1-c1ccccc1	-3	2	·	81*	·
CCCC#Cc1ccc([C@H]2[C@H](CO)N3C(=O)CN(C(=O)NC4CCCC4)C[C@@H]23)cc1	·	·	0	·	13
CO[C@H]1CN(C)C(=O)c2ccc(NS(=O)(=O)c3ccccc3C)cc2OC[C@H](C)NC[C@@H]1C	·	·	-3	·	7
O=C(NCCOc1ccccc1F)c1ccccc1SCc1ccc(F)cc1	0	-8	·	64*	·
C[C@@H]1CN([C@@H](C)CO)C(=O)c2cc(NC(=O)Nc3ccc4c(c3)OCO4)ccc2O[C@@H]1CN(C)Cc1ccc(C(F)(F)F)cc1	·	·	17*	·	-4
CC(C)NC(=O)N(C)C[C@@H]1Oc2ccc(NC(=O)C3CCCCC3)cc2C(=O)N([C@@H](C)CO)C[C@@H]1C	·	·	-7	·	-12
O=C(Nc1ccccn1)c1ccc(C(=O)c2ccccc2)cc1	-10	-5	0	55*	-3
COc1ccc2c3c([nH]c2c1)[C@H](CO)N(Cc1ccccc1)CC31CCN(CC2CC2)CC1	·	·	·	·	8
O=C(CCl)Nc1ccccc1Sc1ccc(Cl)cc1	-2	-1	·	67*	·
COc1ccccc1NC(=O)Nc1ccc2c(c1)C(=O)N(C)C[C@H](OC)[C@H](C)CN(C)[C@H](C)CO2	·	·	19*	·	·
O=C(O)COc1ccccc1/C=N/NC(=O)CSc1nnc(SCc2ccc(Cl)cc2)s1	-14	0	-3	-1	-3
O=C(NCCc1ccc(Cl)cc1)C1CC(=O)N(C2CCCC2)C1 (stereo not drawn)	9	1	-2	-6	6
CC(=O)N1CC2(C1)[C@H](c1ccc(-c3ccc(F)cc3)cc1)[C@H](CO)N2C(C)=O	·	·	3	·	-8
O=C(N/C(=C\c1ccco1)C(=O)N1CCCCC1)c1ccc([N+](=O)[O-])cc1	-6	6	17*	-34	8
CN(C)C(=O)c1cccc(-c2ccc([C@@H]3[C@H]4CN(C(=O)CC5CC5)CC(=O)N4[C@H]3CO)cc2)c1	·	·	3	·	3
COc1ccccc1-n1c(SCC(=O)O)nc2c(sc(=S)n2-c2ccc(Cl)c(C)c2)c1=O	-3	-3	4	18	-3
SMILES	PKA-R1A act	PKA-R2B activ	SIRT5 inh	CRFR2-BP antag	S100A4 inh HTS
O=C(c1ccc(NS(=O)(=O)c2ccc(F)cc2)cc1)N1CCCCCC1	6	-6	17*	-3	-8
N#Cc1ccccc1CN1C(=O)S/C(=C/c2cccn2-c2ccc(C(=O)O)cc2)C1=O	1	1	·	-3	·
CC1=NN(C(N)=S)C(=O)C1N=Nc1cccc(C(=O)O)c1 (stereo not drawn)	-4	-3	24*	-1	-4
C[C@H]1CN([C@@H](C)CO)C(=O)c2ccccc2-c2ccccc2CO[C@@H]1CN(C)C(=O)Nc1ccccc1C(F)(F)F	·	·	21*	·	-33
CO[C@H]1CC[C@H]2CCN(C)C(=O)[C@@H](C)[C@H](OC)CN(C)C(=O)c3cc(C#N)ccc3OC[C@@H]1O2	·	·	16*	·	-9
CO[C@H]1CN(C)C(=O)c2cc(NC(=O)c3cnccn3)ccc2OC[C@H](C)N(C(C)=O)C[C@H]1C	·	·	·	·	11
S=C(Nc1ccc2c(c1)OCO2)Nc1ccccc1Cl	-3	-1	1	76*	-4
C[C@@H]1CN([C@H](C)CO)C(=O)Cc2cc(NS(=O)(=O)c3ccccc3)ccc2O[C@H]1CN(C)Cc1ccc(C(F)(F)F)cc1	·	·	0	·	-3
CC(C)(C)n1nnnc1C(c1ccc(Cl)cc1)N(Cc1cccnc1)Cc1ccco1 (stereo not drawn)	2	-9	·	59*	·
C[C@@H]1CCCCO[C@H](CN(C)C(=O)Cc2ccccc2)[C@H](C)CN([C@@H](C)CO)C(=O)c2cc(NC(=O)c3ccccc3)ccc2O1	·	·	6	·	1
CN(C)Cc1cn(CC[C@@H]2CC[C@H](N)[C@H](CO)O2)nn1	·	·	21*	·	1
Cc1ccc(S(=O)(=O)N(C)C[C@@H]2OCCCC[C@H](C)Oc3ccc(NC(=O)Nc4ccc(F)cc4)cc3C(=O)N([C@@H](C)CO)C[C@@H]2C)cc1	·	·	-5	·	-9
O=S(=O)(c1ccc(N=C2NN=C(c3cc(F)ccc3F)CS2)cc1)N1CCOCC1	·	·	27*	3	-3
Clc1ccc2c(NCc3ccccn3)ccnc2c1	-14	-13	-3	4	-5
O=C(C[C@@H]1CC[C@H](NC(=O)C2CCC2)[C@H](CO)O1)NC1CCCCC1	·	·	5	·	4
CCCNC(=O)C[C@@H]1CC[C@H]2[C@H](COc3ccc(NC(=O)Nc4cccc(C)c4)cc3C(=O)N2C)O1	·	·	-2	·	-18
COc1ccccc1NC(=O)Nc1ccc2c(c1)C(=O)N(C)C[C@H](OC)[C@H](C)CN[C@@H](C)CO2	·	·	22*	·	-3
Cc1ccc(-n2cc(CN3CCN(c4ccccn4)CC3)c(-c3ccc(F)cc3)n2)cc1	-2	1	0	0	0
CCOC(=O)C1=NOC(CNC(=O)c2ccccc2Cl)C1 (stereo not drawn)	-2	-7	-2	5	0
COc1ccc(CN2C[C@H](C)[C@@H](OC)CN(C)C(=O)c3ccc(NC(=O)c4nc5ccccc5s4)cc3OC[C@@H]2C)cc1	·	·	102*	·	15
